Experimental data: ChEMBL document CHEMBL1139378, “Dual integrin and gastrin-releasing peptide receptor targeted tumor imaging using 18F-labeled PEGylated RGD-bombesin heterodimer 18F-FB-PEG3-Glu-RGD-BBN” (J Med Chem, 2009)
One block for each compound: values may come before it.

Columns and labels:
[1] = target: Gastrin-releasing peptide receptor (Homo sapiens) (UniProt P30550); test: Displacement of [125I][Tyr4]BBN form gastrin-releasing peptide receptor in human PC3 cells
[2] = Drug uptake in human PC3 cells xenografted mouse tumor at 3.7 MBq, iv after 30 mins by micro PET imaging; type: ADME, organism-based, Neoplasm, PC-3; details: in vivo, 0.5 h
Summary of the method: (§1)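 PC-3 xenograft nude mice (tumors 100–300 mm³) were given ~3.7 MBq (100 μCi) i.v. by tail vein under isoflurane. Static 5-min scans were taken at 30 min, 1 and 2 h (n = 4), plus a 35-min dynamic scan starting 1 min pi in one mouse. Images were OSEM-reconstructed without attenuation correction. Tumor and organ %ID/g came from ROIs on decay-corrected coronal images, assuming 1 g/mL density.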

[3] = Drug uptake in human PC3 cells xenografted mouse tumor at 3.7 MBq, iv after 60 mins by micro PET imaging; type: ADME, organism-based, Neoplasm, PC-3; details: in vivo, 1 h
Summary of the method: as §1

[4] = Drug uptake in human PC3 cells xenografted mouse tumor at 3.7 MBq, iv after 120 mins by micro PET imaging; type: ADME, organism-based, Neoplasm, PC-3; details: in vivo, 2 h
Summary of the method: as §1

Liver [5] = test: Drug uptake in human PC3 cells xenografted mouse liver at 3.7 MBq, iv after 30 mins by micro PET imaging; type: ADME, organism-based, PC-3; details: in vivo, 0.5 h
Summary of the method: as §1

[6] = Ratio of drug uptake in tumor to blood from human PC3 cells xenografted mouse at 3.7 MBq, iv after 120 mins by micro PET imaging; type: ADME, organism-based, PC-3; details: tumour, 2 h
Summary of the method: (§2)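 Tumor/nontumor ratios were calculated from ROI-derived %ID/g on decay-corrected 5-min static microPET scans at 2 h after ~3.7 MBq i.v. tracer in PC-3 xenograft nude mice (n = 4).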

[7] = Ratio of drug uptake in tumor to liver from human PC3 cells xenografted mouse at 3.7 MBq, iv after 120 mins by micro PET imaging; type: ADME, organism-based, PC-3; details: in vivo, 2 h
Summary of the method: as §2

[8] = Ratio of drug uptake in tumor to kidneys from human PC3 cells xenografted mouse at 3.7 MBq, iv after 120 mins by micro PET imaging; type: ADME, organism-based, PC-3; details: in vivo, 2 h
Summary of the method: as §2

[9] = Ratio of drug uptake in tumor to muscle from human PC3 cells xenografted mouse at 3.7 MBq, iv after 120 mins by micro PET imaging; type: ADME, organism-based, PC-3; details: in vivo, 2 h
Summary of the method: as §2

[10] = Drug uptake in human PC3 cells xenografted mouse tumor at 3.7 MBq, iv by micro PET imaging in presence of RGD; type: ADME, organism-based, Neoplasm, PC-3; details: in vivo
Summary of the method: (§3)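 PC-3 tumor-bearing mice were co-injected i.v. with 3.7 MBq tracer and a blocking dose of c(RGDyK) (10 mg/kg), Aca-BBN(7–14) (15 mg/kg), or both. A 5-min static microPET scan was taken at 1 h pi (n = 3), and ROI-derived %ID/g was measured on decay-corrected coronal images.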

[11] = Drug uptake in human PC3 cells xenografted mouse tumor at 3.7 MBq, iv by micro PET imaging in presence of BBN; type: ADME, organism-based, Neoplasm, PC-3; details: in vivo
Summary of the method: as §3

[12] = Drug uptake in human PC3 cells xenografted mouse tumor at 3.7 MBq, iv by micro PET imaging in presence of RGD and BBN; type: ADME, organism-based, Neoplasm, PC-3; details: in vivo
Summary of the method: as §3

[13] = Drug uptake in human PC3 cells xenografted mouse tumor at 3.7 MBq, iv after 5 mins by micro PET imaging; type: ADME, organism-based, Neoplasm, PC-3; details: in vivo
Summary of the method: as §1

[14] = Drug uptake in human PC3 cells xenografted mouse tumor at 3.7 MBq, iv after 15 mins by micro PET imaging; type: ADME, organism-based, Neoplasm, PC-3; details: in vivo, 0.25 h
Summary of the method: as §1

[15] = Biodistribution in human PC3 cells xenografted athymic nude mouse tumor at 0.74 MBq, iv after 1 hr; type: ADME, organism-based, Neoplasm, PC-3; details: in vivo
Summary of the method: (§4)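 PC-3 human prostate carcinoma cells were grown in F-12K with 10% FBS, and 5×10^6 cells were injected s.c. into the right front flank of male athymic nude mice. Each mouse received 0.74 MBq (20 μCi) tracer and was sacrificed at 1 h pi. Tissues were wet-weighed and γ-counted against an injectate aliquot. Values are %ID/g normalized to 20 g body mass, mean ± SD, n = 4.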

Kidney = test: Biodistribution in human PC3 cells xenografted athymic nude mouse kidney at 0.74 MBq, iv after 1 hr; type: ADME, organism-based, PC-3; details: in vivo
Summary of the method: as §4

Blood = test: Biodistribution in human PC3 cells xenografted athymic nude mouse blood at 0.74 MBq, iv after 1 hr; type: ADME, organism-based, PC-3; details: in vivo
Summary of the method: as §4

Heart = test: Biodistribution in human PC3 cells xenografted athymic nude mouse heart at 0.74 MBq, iv after 1 hr; type: ADME, organism-based, PC-3; details: in vivo
Summary of the method: as §4

Liver [16] = test: Biodistribution in human PC3 cells xenografted athymic nude mouse liver at 0.74 MBq, iv after 1 hr; type: ADME, organism-based, PC-3; details: in vivo
Summary of the method: as §4

Spleen = test: Biodistribution in human PC3 cells xenografted athymic nude mouse spleen at 0.74 MBq, iv after 1 hr; type: ADME, organism-based, PC-3; details: in vivo
Summary of the method: as §4

Bone = test: Biodistribution in human PC3 cells xenografted athymic nude mouse bone at 0.74 MBq, iv after 1 hr; type: ADME, organism-based, Bone element, PC-3; details: in vivo
Summary of the method: as §4

Muscle tissue = test: Biodistribution in human PC3 cells xenografted athymic nude mouse muscle at 0.74 MBq, iv after 1 hr; type: ADME, organism-based, PC-3; details: in vivo
Summary of the method: as §4

PC-3 [17] = test: Cellular uptake in human PC3 cells after 30 mins; type: ADME, cell-based; details: pc-3, 0.5 h
Summary of the method: (§5)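 PC-3 cells were seeded at 5×10^5 per well and left overnight, then PBS-rinsed and incubated with ~0.3 μCi/well radiotracer in culture medium at 37 or 4 °C for 15–120 min. Cells were washed with chilled PBS, trypsinized and γ-counted. Uptake is % of added radioactivity; two experiments, triplicate wells.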

PC-3 [18] = test: Cellular uptake in human PC3 cells after 15 mins; type: ADME, cell-based; details: pc-3, 0.25 h
Summary of the method: as §5

PC-3 [19] = test: Cellular uptake in human PC3 cells after 60 mins; type: ADME, cell-based; details: pc-3, 1 h
Summary of the method: as §5

PC-3 [20] = test: Cellular uptake in human PC3 cells after 120 mins; type: ADME, cell-based; details: pc-3, 2 h
Summary of the method: as §5

PC-3 [21] = test: Inhibition of cellular uptake in human PC3 cells after 60 mins in presence of RGD; details: pc-3, 1 h
PC-3 [22] = test: Inhibition of cellular uptake in human PC3 cells after 60 mins in presence of BBN; details: pc-3, 1 h
PC-3 [23] = test: Inhibition of cellular uptake in human PC3 cells after 60 mins in presence of RGD and BBN; details: pc-3, 1 h

Sequence of Gastrin-releasing peptide receptor (Homo sapiens) (P30550 whole entry, looked up): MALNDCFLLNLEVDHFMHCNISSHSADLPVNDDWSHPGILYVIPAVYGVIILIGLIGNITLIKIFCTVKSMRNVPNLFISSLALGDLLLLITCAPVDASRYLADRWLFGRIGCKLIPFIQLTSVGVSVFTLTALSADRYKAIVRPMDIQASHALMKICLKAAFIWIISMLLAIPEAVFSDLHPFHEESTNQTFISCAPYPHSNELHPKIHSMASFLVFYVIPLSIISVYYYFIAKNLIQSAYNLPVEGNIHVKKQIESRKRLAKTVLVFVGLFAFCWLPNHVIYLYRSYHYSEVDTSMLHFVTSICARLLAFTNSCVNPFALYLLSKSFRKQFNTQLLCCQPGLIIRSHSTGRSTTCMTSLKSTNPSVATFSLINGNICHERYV

IC50 ([1]; pc-3): 73.3 nM
SMILES: CSCC[C@@H](NC(=O)[C@H](CC(C)C)NC(=O)[C@@H](Cc1c[nH]cn1)NC(=O)CNC(=O)[C@H](NC(=O)[C@H](C)NC(=O)[C@@H](Cc1c[nH]c2ccccc12)NC(=O)[C@H](CCC(N)=O)NC(=O)CCCCCNC(=O)CC[C@H](NC(=O)COCCOCCOCCNC(=O)c1ccc(F)cc1)C(=O)NCCCC[C@H]1NC(=O)[C@@H](CCCNC(=N)N)NC(=O)CNC(=O)[C@@H](CC(=O)O)NC(=O)[C@H](Cc2ccc(O)cc2)NC1=O)C(C)C)C(N)=O

IC50 [1]: 85.4 nM
SMILES: CSCC[C@H](NC(=O)[C@H](CC(C)C)NC(=O)[C@H](Cc1c[nH]cn1)NC(=O)CNC(=O)[C@@H](NC(=O)[C@H](C)NC(=O)[C@H](Cc1c[nH]c2ccccc12)NC(=O)[C@H](CCC(N)=O)NC(=O)CCCCCNC(=O)CC[C@H](NC(=O)COCCOCCOCCN)C(=O)NCCCC[C@@H]1NC(=O)[C@H](CCCNC(=N)N)NC(=O)CNC(=O)[C@H](CC(=O)O)NC(=O)[C@@H](Cc2ccc(O)cc2)NC1=O)C(C)C)C(N)=O

Drug uptake [2]: 6.35 % ID/g
Drug uptake [3]: 4.41 % ID/g
Drug uptake [4]: 2.88 % ID/g
Drug uptake (Liver [5]): 2 % ID/g
Ratio [6]: 8.1
Ratio [7]: 6.43
Ratio [8]: 1.44
Ratio [9]: 10.54
Drug uptake [10]: 2.19 % ID/g
Drug uptake [11]: 1.58 % ID/g
Drug uptake [12]: 0.43 % ID/g
Drug uptake [13]: 3.54 % ID/g
Drug uptake [14]: 4.86 % ID/g
Drug uptake [15]: 4 % ID/g
Drug uptake (Kidney): 4.87 % ID/g
Drug uptake (Blood): 2 % ID/g
Drug uptake (Heart): 2 % ID/g
Drug uptake (Liver [16]): 2 % ID/g
Drug uptake (Spleen): 2 % ID/g
Drug uptake (Bone): 2 % ID/g
Drug uptake (Muscle tissue): 2 % ID/g
Drug uptake (PC-3 [17]): 5.51%
Drug uptake (PC-3 [18]): 4.72%
Drug uptake (PC-3 [19]): 5.87%
Drug uptake (PC-3 [20]): 6.65%
Inhibition (PC-3 [21]): 17.55%
Inhibition (PC-3 [22]): 83.67%
Inhibition (PC-3 [23]): 91.97%
SMILES: CSCC[C@@H](NC(=O)[C@H](CC(C)C)NC(=O)[C@@H](Cc1c[nH]cn1)NC(=O)CNC(=O)[C@H](NC(=O)[C@H](C)NC(=O)[C@@H](Cc1c[nH]c2ccccc12)NC(=O)[C@H](CCC(N)=O)NC(=O)CCCCCNC(=O)CC[C@H](NC(=O)COCCOCCOCCNC(=O)c1ccc([18F])cc1)C(=O)NCCCC[C@H]1NC(=O)[C@@H](CCCNC(=N)N)NC(=O)CNC(=O)[C@@H](CC(=O)O)NC(=O)[C@H](Cc2ccc(O)cc2)NC1=O)C(C)C)C(N)=O
